Tests used:
[1] = Tissue distribution in tumor-bearing mice; type: in vivo, nude mice; details: for AUC of DTX: native DTX 10 mg/kg
Procedure, shortened: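 Female nude mice bearing subcutaneous xenografts (cells in 50% Matrigel) got a single iv dose when tumors reached about 400 mm3. Free drug was sampled at 0.083, 1, 6, 24 and 48 h (n = 3 per time). Heart blood was taken under ether into heparin, and plasma was spun at 4°C. Organs were rinsed, stored at −30°C and homogenized 25% w/w in PBS pH 7.4. Drug was quantified by reversed-phase HPLC at 40°C.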

[2] = Toxicology study in cynomolgus monkeys; type: in vivo
Procedure, shortened: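 Male cynomolgus monkeys aged 3–4 years (2.5–3.7 kg, n = 3) were dosed iv three times at 2-week intervals. Food consumption, general condition and body weight were followed for 42 days. White blood cell and neutrophil counts were monitored. Values are means of three monkeys with standard deviation.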

[3] = Toxicity dose-finding study in nude mice; type: in vivo
[4] = tested on: MDA-MB-231 human breast tumor; assay: MDA-MB-231 human breast tumor xenograft model; type: in vivo, nude mice
Procedure, shortened: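 3 × 10^6 cells in 50% Matrigel were injected subcutaneously into the backs of female 5-week-old nude mice. Dosing started on day 0: three tail-vein iv injections at 4-day intervals, with an untreated control group. Tumor volume and body weight were tracked. Points are means of seven mice with standard error.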

[5] = tested on: OCUM-2MLN human scirrhous gastric carcinoma; assay: OCUM-2MLN orthotopic scirrhous gastric carcinoma model; type: in vivo, nude mice; details: DTX 10 mg/kg; data not shown
advanced gastric cancer = details: monotherapy, patients with advanced gastric cancer; cited from earlier work
[6] = Toxicology studies in mice; type: in vivo, mice (Crlj:CD1 (ICR)); details: for ALT / AST / CRE / UN: native DTX 10 mg/kg iv x3 at 4-day intervals, one mouse
Procedure, shortened: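 Male Crlj:CD1 (ICR) mice (n = 10) received iv dosing three times at 4-day intervals, and condition and body weight were followed for 49 days. Mice were killed one at a time for blood collection and autopsy, including macroscopic review of liver and bone marrow. AST, ALT, creatinine and urea nitrogen were run on a clinical chemistry analyzer, with hematology on an automated analyzer.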

[7] = once-every-3-week schedule; cited from earlier work
[8] = native DTX 3 mg/kg iv three times at 2-week intervals

## CC(=O)O[C@@]12CO[C@@H]1C[C@H](O)[C@@]1(C)C(=O)[C@H](O)C3=C(C)[C@@H](OC(=O)[C@H](O)[C@@H](NC(=O)OC(C)(C)C)c4ccccc4)C[C@@](O)([C@@H](OC(=O)c4ccccc4)[C@H]21)C3(C)C [Native DTX, Docetaxel]
[1]; Heart
  AUC of DTX: 9.5 μg/g or mL · h
[1]; Kidney
  AUC of DTX: 44.2 μg/g or mL · h
[1]; Liver
  AUC of DTX: 40.1 μg/g or mL · h
[1]; Lung
  AUC of DTX: 13.6 μg/g or mL · h
[1]; Plasma
  AUC of DTX: 6.7 μg/g or mL · h
[1]; Spleen
  AUC of DTX: 27.3 μg/g or mL · h
[1]; Tumor
  AUC of DTX: 12.6 μg/g or mL · h
[1]; native DTX 10 mg/kg iv
  time DTX in plasma remained over 0.1 μg/mL: less than 5 hours
[2]; native DTX 3 mg/kg
  adverse effects: adverse effects including gastrointestinal symptoms
[2]; [8]
  additional weight lost compared with animals administered NC-6301: up to 20%
  white blood cell count and neutrophil count: significantly decreased
[2]; native DTX 3 mg/kg, NC-6301 3 or 6 mg/kg, iv three times at 2-week intervals
  decrease in food consumption: critical decrease
[3]; mouse MTD 10 mg/kg, three times at 4-day intervals
  MTD converted to human equivalent: 30.3 mg/m^2
[3]; native DTX 15 mg/kg vs less than 15 mg/kg, iv three times every 4 days
  body weight change: significant decrease in body weight
[4]; native DTX 10 mg/kg iv x3, mice bearing MDA-MB-231 xenograft
  maximum body weight loss: approximately 10%
[4]; three injections at 4-day intervals, NC-6301 50 mg/kg, native DTX 10 mg/kg
  effect on tumor growth: transient and slight regression
[5]
  body weight loss compared with NC-6301 at the higher dose: worse
Advanced gastric cancer
  response rate: 20%
[6]; Day 1
  ALT: 28 U/L
  AST: 85 U/L
  CRE: 0.07 mg/dL
  UN: 26.1 mg/dL
[6]; Day 7
  ALT: 44 U/L
  AST: 239 U/L
  CRE: 0.17 mg/dL
  UN: 27.1 mg/dL
[6]; Day 10
  ALT: 23 U/L
  AST: 91 U/L
  CRE: 0.14 mg/dL
  UN: 25.4 mg/dL
[6]; Day 14
  ALT: 19 U/L
  AST: 62 U/L
  CRE: 0.20 mg/dL
  UN: 30.5 mg/dL
[6]; Day 21
  ALT: 24 U/L
  AST: 71 U/L
  CRE: 0.12 mg/dL
  UN: 20.0 mg/dL
[6]; Day 28
  ALT: 22 U/L
  AST: 65 U/L
  CRE: 0.15 mg/dL
  UN: 41.4 mg/dL
[6]; Day 35
  ALT: 46 U/L
  AST: 171 U/L
  CRE: 0.12 mg/dL
  UN: 28.0 mg/dL
[6]; Day 42
  ALT: 27 U/L
  AST: 83 U/L
  CRE: 0.11 mg/dL
  UN: 22.1 mg/dL
[6]; Day 49
  ALT: 22 U/L
  AST: 56 U/L
  CRE: 0.12 mg/dL
  UN: 23.5 mg/dL
[6]; NC-6301 50 mg/kg, native DTX 10 mg/kg, data not shown
  myelosuppression: mild and transient
[6]; three injections, NC-6301 50 mg/kg, native DTX 10 mg/kg, 49 days
  change in liver- or kidney-related blood test markers: No significant change
[7]
  MTD in humans: 100 mg/m^2

From publication PMC3383288 (International Journal of Nanomedicine, 2012)
